Test results taken from ChEMBL document CHEMBL3351892, “Synthesis and structure-activity relationship of non-peptidic antagonists of neuropilin-1 receptor” (Bioorg Med Chem Lett, 2014).

Assays:
HUVEC [1] = assay: Cytotoxicity against HUVEC after 48 hrs by WST1 assay; assay type: functional, cell-based; conditions: Homo sapiens
Procedure, shortened: (§1)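 WST-1 viability: HUVEC seeded 3 × 10^3, MDA-MB-231 5 × 10^3 cells/well; compounds added one day after seeding at varied concentrations (up to 10 µM); after 48 h medium removed, WST-1 added, 1–2 h at 37 °C, OD 490 nm. Mean of three independent experiments, triplicate per concentration; IC50 from sigmoid dose–response fit.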

MDA-MB-231 [2] = assay: Inhibition of cell proliferation of human MDA-MB-231 after 72 hrs by crystal violet adhesion based colorimetric assay; assay type: functional; conditions: MDA-MB-231, 72 h
Procedure, shortened: (§2)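 Crystal violet adhesion: HUVEC 3 × 10^3, MDA-MB-231 5 × 10^3 cells/well, treated 72 h at varied concentrations (up to 10 µM); fixed 4% paraformaldehyde 15 min, PBS pH 7.4 wash, 0.04% crystal violet 30 min, solubilized 2% Triton X-100, OD 595 nm. Mean of three independent experiments in triplicate; IC50 from sigmoid dose–response curve.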

MDA-MB-231 [3] = assay: Cytotoxicity against human MDA-MB-231 after 48 hrs by WST1 assay; assay type: functional, cell-based; conditions: MDA-MB-231, 48 h; procedure, shortened: as §1
HUVEC [4] = assay: Inhibition of cell proliferation of HUVEC after 72 hrs by crystal violet adhesion based colorimetric assay; assay type: functional; conditions: Homo sapiens; procedure, shortened: as §2
[5] = target: Neuropilin-1 (Homo sapiens) (UniProt O14786); assay: Inhibition of biotinylated VEGFA165 binding to NRP1 (unknown origin) at 10 uM by chemiluminescent assay
Procedure, shortened: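 NRP-1 coated overnight at 0.2 µg/mL in PBS, 4 °C; washed PBS/0.5% Tween 20, blocked 0.5% BSA 2 h 37 °C. Compound preincubated 1 h at 37 °C, then biotinylated VEGF-A165 with 4 µg/mL heparin 2 h at 37 °C; chemiluminescent read-out; percent displacement of bound tracer at 10 µM.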

Sequence of Neuropilin-1 (Homo sapiens) (O14786 whole entry): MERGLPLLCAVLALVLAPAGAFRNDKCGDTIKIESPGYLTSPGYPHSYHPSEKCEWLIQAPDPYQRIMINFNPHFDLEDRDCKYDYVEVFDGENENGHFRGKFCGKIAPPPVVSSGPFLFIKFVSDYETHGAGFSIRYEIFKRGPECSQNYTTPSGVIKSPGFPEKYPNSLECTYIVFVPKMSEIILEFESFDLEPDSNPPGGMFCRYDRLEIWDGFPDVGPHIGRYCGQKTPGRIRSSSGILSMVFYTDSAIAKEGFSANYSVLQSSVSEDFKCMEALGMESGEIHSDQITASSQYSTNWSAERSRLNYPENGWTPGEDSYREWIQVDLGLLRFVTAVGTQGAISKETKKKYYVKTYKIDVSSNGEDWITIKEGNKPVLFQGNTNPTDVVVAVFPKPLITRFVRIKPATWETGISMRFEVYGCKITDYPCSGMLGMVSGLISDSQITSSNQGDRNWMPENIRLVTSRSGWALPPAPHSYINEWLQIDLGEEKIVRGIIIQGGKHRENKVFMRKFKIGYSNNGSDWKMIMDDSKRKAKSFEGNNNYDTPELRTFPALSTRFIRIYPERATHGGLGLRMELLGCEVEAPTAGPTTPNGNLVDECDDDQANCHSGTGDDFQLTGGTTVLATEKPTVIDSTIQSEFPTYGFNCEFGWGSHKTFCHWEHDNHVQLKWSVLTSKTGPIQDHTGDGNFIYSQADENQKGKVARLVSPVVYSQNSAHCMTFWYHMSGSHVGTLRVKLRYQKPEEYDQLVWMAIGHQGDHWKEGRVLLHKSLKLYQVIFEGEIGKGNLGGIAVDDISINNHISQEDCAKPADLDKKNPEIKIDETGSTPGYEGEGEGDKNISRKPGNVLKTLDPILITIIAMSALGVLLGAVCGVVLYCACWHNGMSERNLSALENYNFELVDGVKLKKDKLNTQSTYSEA

IC50 (MDA-MB-231 [2]) [µM] | inhibition [5] [%] | SMILES | IC50 (HUVEC [1]) [µM] | IC50 (MDA-MB-231 [3]) [µM] | IC50 (HUVEC [4]) [µM]
6 | – | Cc1ccc(-c2nc3ccccc3[nH]2)cc1NC(=S)NC(=O)c1ccc2c(c1)OCO2 | 1.5 | 6 | 0.75
6 | 46 | O=C(NC(=S)Nc1cccc(-c2nc3ccccc3[nH]2)c1)c1ccc2c(c1)OCO2 | 0.3 | 6 | 0.3
– | 0 | N#Cc1ccc2[nH]c(-c3cccc(NC(=S)NC(=O)c4ccc5c(c4)OCCO5)c3)nc2c1 | 1 | > 10 | –
8 | 14 | O=C(NC(=S)Nc1cccc(-c2nc3ccccc3s2)c1)c1ccc2c(c1)OCO2 | 1 | 10 | 0.9
0.5 | 38 | O=C(NC(=S)Nc1cccc(-c2nc3ccccc3[nH]2)c1)c1ccc2c(c1)OCCO2 | 0.05 | 0.4 | < 0.1
– | 37 | N#Cc1ccc2[nH]c(-c3cccc(NC(=S)NC(=O)c4ccc5c(c4)OCO5)c3)nc2c1 | – | – | 6

The next lines start with the compound.

SMILES | IC50 (MDA-MB-231 [2]) [µM] | inhibition [5] [%] | IC50 (HUVEC [1]) [µM] | IC50 (MDA-MB-231 [3]) [µM] | IC50 (HUVEC [4]) [µM]
S=C(NCc1ccc2c(c1)OCO2)Nc1cccc(-c2nc3ccccc3[nH]2)c1 | > 10 | – | > 10 | > 10 | > 10
Cc1ccc(-c2nc3ccccc3[nH]2)cc1NC(=S)NCc1ccc2c(c1)OCO2 | > 10 | – | > 10 | > 10 | > 10
Cc1ccc(-c2nc3ccccc3[nH]2)cc1NC(=S)NC(=O)c1ccc2c(c1)OCCO2 | 0.5 | 34 | 0.24 | 0.53 | 0.15
Cc1ccc(-c2nc3ccccc3[nH]2)cc1NC(=S)NC(=O)c1ccccc1 | > 10 | – | > 10 | > 10 | > 10
Cc1ccc(-c2nc3cc(F)ccc3[nH]2)cc1NC(=S)NC(=O)c1ccc2c(c1)OCO2 | – | – | > 10 | – | > 10
COc1ccc(C(=O)NC(=S)Nc2cccc(-c3nc4ccccc4[nH]3)c2)cc1OC | 10 | – | 6 | > 10 | 5
CCOc1ccc(C(=O)NC(=S)Nc2cccc(-c3nc4ccccc4[nH]3)c2)cc1OCC | – | 14 | 8 | – | 8
Cc1ccc(-c2nc3ccccc3s2)cc1NC(=S)NC(=O)c1ccc2c(c1)OCO2 | > 10 | – | 5 | > 10 | 5
O=C(NC(=S)Nc1cccc(-c2nc3ccccc3[nH]2)c1)c1ccccc1 | > 10 | – | > 10 | > 10 | > 10
COc1ccc(C(=O)NC(=O)Nc2cccc(-c3nc4ccccc4[nH]3)c2)cc1OC | – | – | 8 | – | 8
O=C(NC(=S)Nc1cccc(-c2nc3ccccc3s2)c1)c1ccc2c(c1)OCCO2 | > 10 | – | 2.6 | > 10 | 2.6
CCOc1ccc(C(=O)NC(=S)Nc2cc(-c3nc4ccccc4[nH]3)ccc2C)cc1OCC | – | 32 | – | – | 6
